For series [1], the species on record is Rattus norvegicus. The series can be described thus: Radioactivity distribution in kidney of normal fischer rat after injection of [18F]fluoro-2-methylpropanoic acid after 30 min. The format is ADME, organism-based. The note with it: in vivo, 0.5 h. An outline of the steps:
(§1)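 Normal male Fischer 344 rats (200–250 g), anesthetized with i.m. ketamine:xylazine (1:1), got ~85 μCi of tracer in 0.3 mL sterile water i.v. via tail-vein catheter. Groups of four were killed at 5, 30, 60 or 120 min. Tissues were weighed and gamma-counted against dose standards, and counts were decay-corrected to %ID/g. Results are mean ± standard error (n = 4), compared by one-way ANOVA.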

Series [2] is filed under the species Rattus norvegicus. The series can be described thus: Radioactivity distribution in muscle of tumor-bearing fischer rat after injection of [18F]fluoro-2-methylpropanoic acid after 120 min. The format is ADME, organism-based, Muscle tissue. The following applies: in vivo, 2 h. An outline of the steps: (§2)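 Male Fischer 344 rats carried intracranial 9L gliosarcoma, stereotactically implanted (4×10^4 cells) and used 17–19 days later. Awake, restrained animals received about 35 μCi tracer in 0.3 mL sterile water via the tail vein and were killed at 5, 60 or 120 min (n = 4–5). Tissues were weighed, gamma-counted, decay-corrected and reported as %ID/g ± standard error.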

The species named for series [3] is Rattus norvegicus. The series can be described thus: Radioactivity distribution in pancreas of tumor-bearing fischer rat after injection of [18F]fluoro-2-methylpropanoic acid after 120 min. The following applies: in vivo, 2 h. In kind it is ADME, organism-based. An outline of the steps:
as §2

The species named for series [4] is Rattus norvegicus. The series can be described thus: Radioactivity distribution in testis of normal fischer rat after injection of [18F]fluoro-2-methylpropanoic acid after 5 min. In kind it is ADME, organism-based. The following applies: in vivo. The essentials:
(§3)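 Male Fischer 344 rats (200–250 g), fed ad libitum, under intramuscular ketamine:xylazine anesthesia, got ~85 μCi radiotracer in 0.3 mL sterile water by tail-vein catheter. Groups of four were killed at 5, 30, 60 or 120 min. Dissected tissues were weighed and gamma-counted with dose standards. Counts were decay-corrected and given as %ID/g, mean ± standard error. Tissues were compared by one-way ANOVA.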

The species entered for series [5] is Rattus norvegicus. The series can be described thus: Radioactivity distribution in testis of normal fischer rat after injection of [18F]fluoro-2-methylpropanoic acid after 60 min. The format is ADME, organism-based. The note with it: in vivo, 1 h. An outline of the steps:
as §3

Series [6] is filed under the species Rattus norvegicus. The series can be described thus: Radioactivity distribution in lung of normal fischer rat after injection of [18F]fluoro-2-methylpropanoic acid after 120 min. The format is ADME, organism-based. The note with it: in vivo, 2 h. An outline of the steps:
(§4)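 Male Fischer 344 rats (200–250 g), fed ad libitum, anesthetized with intramuscular ketamine:xylazine (1:1, 0.1 mL/100 g). About 85 μCi tracer in 0.3 mL sterile water was given by tail-vein catheter. Groups of four were killed at 5, 30, 60 or 120 min. Tissues were weighed and gamma-counted against dose standards, decay-corrected, and expressed as %ID/g (mean ± standard error).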

The species named for series [7] is Rattus norvegicus. Briefly: Radioactivity distribution in pancreas of normal fischer rat after injection of [18F]fluoro-2-methylpropanoic acid after 60 min. The format is ADME, organism-based. The note with it: in vivo, 1 h. An outline of the steps:
as §4

The species named for series [8] is Rattus norvegicus. The series can be described thus: Radioactivity distribution in muscle of normal fischer rat after injection of [18F]fluoro-2-methylpropanoic acid after 120 min. The note with it: in vivo, 2 h. The format is ADME, organism-based, Muscle tissue. An outline of the steps:
as §4

For series [9], the species on record is Rattus norvegicus. Briefly: Radioactivity distribution in bone of normal fischer rat after injection of [18F]fluoro-2-methylpropanoic acid after 60 min. The format is ADME, organism-based, Bone element. The note with it: in vivo, 1 h. The essentials:
as §1

For series [10], the species on record is Rattus norvegicus. The series can be described thus: Radioactivity distribution in bone of tumor-bearing fischer rat after injection of [18F]fluoro-2-methylpropanoic acid after 120 min. The format is ADME, organism-based, Bone element. The note with it: in vivo, 2 h. The essentials: (§5)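 Male Fischer 344 rats carried intracranial 9L gliosarcoma, implanted stereotactically (4×10^4 cells) and used 17–19 days later. Awake restrained rats got ~35 μCi of tracer in 0.3 mL sterile water by tail-vein injection and were killed at 5, 60 or 120 min. Tissues were weighed and gamma-counted, and counts were decay-corrected to %ID/g. Results are mean ± standard error; n = 4 at 5 and 120 min, n = 5 at 60 min.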

The species named for series [11] is Rattus norvegicus. Briefly: Radioactivity distribution in liver of normal fischer rat after injection of [18F]-fluoro-2-methylpropanoic acid after 120 min. The format is ADME, organism-based. The note with it: in vivo, 2 h. The essentials: as §4
The species named for series [12] is Rattus norvegicus. Briefly: Radioactivity distribution in brain of tumor-bearing fischer rat after injection of [18F]fluoro-2-methylpropanoic acid after 60 min. In kind it is ADME, organism-based. The note with it: in vivo, 1 h. An outline of the steps:
as §5

As for `CC(N)(C[18F])C(=O)O.Cl` (configuration not stated), the ID/g was determined as 5.59% in the series listed under Rattus norvegicus [1]; 0.21% in the series filed under Rattus norvegicus [2]; 1.42% in the series filed under Rattus norvegicus [3]; 0.17% in the series filed under Rattus norvegicus [4]; 0.12% in the series filed under Rattus norvegicus [5]; 0.37% in the series listed under Rattus norvegicus [6]. Further, the ID/g amounted to 2.95% in the series filed under Rattus norvegicus [7]; 0.19% in the series listed under Rattus norvegicus [8]; 0.19% in the series listed under Rattus norvegicus [9]; 0.16% in the series listed under Rattus norvegicus [10]; 0.48% in the series listed under Rattus norvegicus [11]; 0.054% in the series listed under Rattus norvegicus [12].

(Values after ChEMBL document CHEMBL1135739, “Radiolabeled amino acids for tumor imaging with PET: radiosynthesis and biological evaluation of 2-amino-3-[18F]fluoro-2-methylpropanoic acid and 3-[18F]fluoro-2-methyl-2-(methylamino)propanoic acid” (J Med Chem, 2002).)
